{"source": "ChEMBL document CHEMBL1909628", "about": "“Discovery of 6-substituted indole-3-glyoxylamides as lead antiprion agents with enhanced cell line activity, improved microsomal stability and low toxicity” (Eur J Med Chem, 2011)", "data": [{"system": "not listed separately", "assay": "Antiprion activity against PrPsc infected in mouse SMB.s15 cells assessed as complete clearance of PrPSc after 5 days by dot blot analysis", "type": "cell-based", "conditions": "SMB.s15, 120 h", "procedure,_shortened": "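SMB.s15 cells (scrapie-infected, mesodermal origin) in Medium 199 with 10% newborn calf and 5% fetal calf serum, seeded at 12,000 cells/well, 24 h attachment. Compound added from DMSO stock via HBSS dilution, 5 days at 37 °C. Lysates dot-blotted, proteinase K digestion (1 h, 37 °C), guanidine thiocyanate, anti-PrP 6H4 mAb, ECL. Triplicate, PrPSc relative to DMSO-only control.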", "units": {"EC50": "nM"}, "values": [{"smiles": "O=C(Nc1ccccc1)C(=O)c1c[nH]c2ccc(Cl)cc12", "EC50": 1630}, {"smiles": "O=C(Nc1ccc(N2CCOCC2)cc1)C(=O)c1c[nH]c2cc(Cl)ccc12", "EC50": 7.3}, {"smiles": "Cn1cc(C(=O)C(=O)Nc2ccc(-n3cccc3)cc2)c2ccc(Cl)cc21", "EC50": 270}, {"smiles": "Cc1ccc2c(C(=O)C(=O)Nc3ccccc3)c[nH]c2c1", "EC50": 44}, {"smiles": "COc1ccc(NC(=O)C(=O)c2cn(C)c3ccccc23)cc1", "EC50": 68}, {"smiles": "O=C(Nc1ccc(-n2cccn2)cc1)C(=O)c1c[nH]c2cc(F)ccc12", "EC50": 1.2}, {"smiles": "Cc1ccc(NC(=O)C(=O)c2c[nH]c3cccc(C)c23)cc1", "EC50": "> 20000"}, {"smiles": "Cn1cc(C(=O)C(=O)Nc2ccc(-n3cccc3)cc2)c2ccccc21", "EC50": 170}, {"smiles": "O=C(Nc1ccc(N2CCOCC2)cc1)C(=O)c1c[nH]c2c(Cl)cccc12", "EC50": 7.2}, {"smiles": "O=C(Nc1ccccc1)C(=O)c1c[nH]c2cc(Cl)ccc12", "EC50": 74}, {"smiles": "COc1ccc(NC(=O)C(=O)c2c[nH]c3cccc(C)c23)cc1", "EC50": 2360}, {"smiles": "Cc1ccc(NC(=O)C(=O)c2c[nH]c3ccc(Cl)cc23)cc1", "EC50": 560}, {"smiles": "Cc1ccc2[nH]cc(C(=O)C(=O)Nc3ccccc3)c2c1", "EC50": 11500}, {"smiles": "O=C(Nc1ccc(-n2cccc2)cc1)C(=O)c1c[nH]c2cc(F)ccc12", "EC50": 7.7}, {"smiles": "COc1ccc(NC(=O)C(=O)c2c[nH]c3ccc(C)cc23)cc1", "EC50": 880}, {"smiles": "COc1ccc(NC(=O)C(=O)c2c[nH]c3ccc(Cl)cc23)cc1", "EC50": 470}, {"smiles": "COc1ccc(NC(=O)C(=O)c2cn(C)c3cc(Cl)ccc23)cc1", "EC50": 1630}, {"smiles": "Cc1cccc2c(C(=O)C(=O)Nc3ccc(N4CCOCC4)cc3)c[nH]c12", "EC50": 16}, {"smiles": "COc1ccc(NC(=O)C(=O)c2c[nH]c3c(C)cccc23)cc1", "EC50": 150}, {"smiles": "O=C(Nc1ccc(-n2cccc2)cc1)C(=O)c1c[nH]c2cc(Cl)ccc12", "EC50": 17}]}, {"system": "not listed separately", "assay": "Toxicity in zebrafish assessed as mortality rate at 5 uM measured after 72 hrs", "type": "organism-based, Danio rerio", "conditions": "in vivo, read-out: Activity", "procedure,_shortened": "(§1)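 AB wild-type zebrafish embryos dechorionated with pronase at 48 hpf, 3 per well in methylene blue-free E3 medium. Dosed at 5 uM from 10 mM DMSO stocks (1% v/v DMSO). Kept at 28 °C for 72 h without food; survival scored at day 5 versus vehicle controls. Two experiments, each in triplicate.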", "units": {"mortality at 72 h, 5 µM": "%"}, "values": [{"smiles": "O=C(Nc1ccc(N2CCOCC2)cc1)C(=O)c1c[nH]c2cc(Cl)ccc12", "mortality at 72 h, 5 µM": 20}, {"smiles": "Cc1ccc(NC(=O)C(=O)c2c[nH]c3cccc(C)c23)cc1", "mortality at 72 h, 5 µM": 20}, {"smiles": "O=C(Nc1ccc(N2CCOCC2)cc1)C(=O)c1c[nH]c2c(Cl)cccc12", "mortality at 72 h, 5 µM": 20}, {"smiles": "Cc1ccc(NC(=O)C(=O)c2c[nH]c3ccc(Cl)cc23)cc1", "mortality at 72 h, 5 µM": 20}, {"smiles": "Cc1cccc2c(C(=O)C(=O)Nc3ccc(N4CCOCC4)cc3)c[nH]c12", "mortality at 72 h, 5 µM": 20}]}, {"system": "not listed separately", "assay": "Cytotoxicity against mouse SMB.s15 cells at 20 uM after 5 days by MTT assay", "type": "cell-based", "conditions": "smb.s15, 120 h", "procedure,_shortened": "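SMB.s15 cells at 12,000 cells/well, exposed to compound for 5 days at 37 °C (DMSO stock diluted via HBSS into medium). Viability measured by MTT assay per the reagent's standard protocol.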", "values": [{"smiles": "O=C(Nc1ccccc1)C(=O)c1c[nH]c2ccc(Cl)cc12", "Activity": "Non-toxic"}, {"smiles": "O=C(Nc1ccc(N2CCOCC2)cc1)C(=O)c1c[nH]c2cc(Cl)ccc12", "Activity": "Non-toxic"}, {"smiles": "Cn1cc(C(=O)C(=O)Nc2ccc(-n3cccc3)cc2)c2ccc(Cl)cc21", "Activity": "Non-toxic"}, {"smiles": "Cc1ccc2c(C(=O)C(=O)Nc3ccccc3)c[nH]c2c1", "Activity": "Non-toxic"}, {"smiles": "COc1ccc(NC(=O)C(=O)c2cn(C)c3ccccc23)cc1", "Activity": "Non-toxic"}, {"smiles": "O=C(Nc1ccc(-n2cccn2)cc1)C(=O)c1c[nH]c2cc(F)ccc12", "Activity": "Non-toxic"}, {"smiles": "Cc1ccc(NC(=O)C(=O)c2c[nH]c3cccc(C)c23)cc1", "Activity": "Non-toxic"}, {"smiles": "Cn1cc(C(=O)C(=O)Nc2ccc(-n3cccc3)cc2)c2ccccc21", "Activity": "Non-toxic"}, {"smiles": "O=C(Nc1ccc(N2CCOCC2)cc1)C(=O)c1c[nH]c2c(Cl)cccc12", "Activity": "Non-toxic"}, {"smiles": "O=C(Nc1ccccc1)C(=O)c1c[nH]c2cc(Cl)ccc12", "Activity": "Non-toxic"}, {"smiles": "COc1ccc(NC(=O)C(=O)c2c[nH]c3cccc(C)c23)cc1", "Activity": "Non-toxic"}, {"smiles": "Cc1ccc(NC(=O)C(=O)c2c[nH]c3ccc(Cl)cc23)cc1", "Activity": "Non-toxic"}, {"smiles": "Cc1ccc2[nH]cc(C(=O)C(=O)Nc3ccccc3)c2c1", "Activity": "Non-toxic"}, {"smiles": "O=C(Nc1ccc(-n2cccc2)cc1)C(=O)c1c[nH]c2cc(F)ccc12", "Activity": "Non-toxic"}, {"smiles": "COc1ccc(NC(=O)C(=O)c2c[nH]c3ccc(C)cc23)cc1", "Activity": "Non-toxic"}, {"smiles": "COc1ccc(NC(=O)C(=O)c2c[nH]c3ccc(Cl)cc23)cc1", "Activity": "Non-toxic"}, {"smiles": "COc1ccc(NC(=O)C(=O)c2cn(C)c3cc(Cl)ccc23)cc1", "Activity": "Non-toxic"}, {"smiles": "Cc1cccc2c(C(=O)C(=O)Nc3ccc(N4CCOCC4)cc3)c[nH]c12", "Activity": "Non-toxic"}, {"smiles": "COc1ccc(NC(=O)C(=O)c2c[nH]c3c(C)cccc23)cc1", "Activity": "Non-toxic"}, {"smiles": "O=C(Nc1ccc(-n2cccc2)cc1)C(=O)c1c[nH]c2cc(Cl)ccc12", "Activity": "Non-toxic"}]}, {"system": "not listed separately", "assay": "(§2) Toxicity in zebrafish assessed as organism survival at 5 uM treated at 48 hrs post-fertilization measured after 3 days", "type": "organism-based, Danio rerio", "conditions": "in vivo", "procedure,_shortened": "as §1", "units": {"survival at 72 h, 5 µM": "%"}, "values": [{"smiles": "Cn1cc(C(=O)C(=O)Nc2ccc(-n3cccc3)cc2)c2ccc(Cl)cc21", "survival at 72 h, 5 µM": 100}, {"smiles": "Cc1ccc2c(C(=O)C(=O)Nc3ccccc3)c[nH]c2c1", "survival at 72 h, 5 µM": 100}, {"smiles": "Cc1ccc(NC(=O)C(=O)c2c[nH]c3cccc(C)c23)cc1", "survival at 72 h, 5 µM": 100}, {"smiles": "Cn1cc(C(=O)C(=O)Nc2ccc(-n3cccc3)cc2)c2ccccc21", "survival at 72 h, 5 µM": 100}, {"smiles": "O=C(Nc1ccc(N2CCOCC2)cc1)C(=O)c1c[nH]c2c(Cl)cccc12", "survival at 72 h, 5 µM": 100}, {"smiles": "O=C(Nc1ccccc1)C(=O)c1c[nH]c2cc(Cl)ccc12", "survival at 72 h, 5 µM": 100}, {"smiles": "COc1ccc(NC(=O)C(=O)c2c[nH]c3cccc(C)c23)cc1", "survival at 72 h, 5 µM": 100}, {"smiles": "Cc1ccc(NC(=O)C(=O)c2c[nH]c3ccc(Cl)cc23)cc1", "survival at 72 h, 5 µM": 100}, {"smiles": "Cc1ccc2[nH]cc(C(=O)C(=O)Nc3ccccc3)c2c1", "survival at 72 h, 5 µM": 100}, {"smiles": "O=C(Nc1ccc(-n2cccc2)cc1)C(=O)c1c[nH]c2cc(F)ccc12", "survival at 72 h, 5 µM": 100}, {"smiles": "COc1ccc(NC(=O)C(=O)c2c[nH]c3ccc(C)cc23)cc1", "survival at 72 h, 5 µM": 100}, {"smiles": "Cc1cccc2c(C(=O)C(=O)Nc3ccc(N4CCOCC4)cc3)c[nH]c12", "survival at 72 h, 5 µM": 100}, {"smiles": "COc1ccc(NC(=O)C(=O)c2c[nH]c3c(C)cccc23)cc1", "survival at 72 h, 5 µM": 100}]}, {"species": "Danio rerio", "assay": "as §2", "type": "organism-based", "conditions": "in vivo, 72 h, 5 µM", "procedure,_shortened": "as §1", "values": [{"smiles": "O=C(Nc1ccccc1)C(=O)c1c[nH]c2ccc(Cl)cc12", "Activity": "Toxic"}, {"smiles": "COc1ccc(NC(=O)C(=O)c2cn(C)c3ccccc23)cc1", "Activity": "Toxic"}, {"smiles": "O=C(Nc1ccc(-n2cccn2)cc1)C(=O)c1c[nH]c2cc(F)ccc12", "Activity": "Toxic"}, {"smiles": "COc1ccc(NC(=O)C(=O)c2c[nH]c3ccc(Cl)cc23)cc1", "Activity": "Toxic"}, {"smiles": "COc1ccc(NC(=O)C(=O)c2cn(C)c3cc(Cl)ccc23)cc1", "Activity": "Toxic"}, {"smiles": "O=C(Nc1ccc(-n2cccc2)cc1)C(=O)c1c[nH]c2cc(Cl)ccc12", "Activity": "Toxic"}]}, {"system": "ScN2a", "assay": "Cytotoxicity against mouse ScN2a cells up to 32 uM", "type": "cell-based", "conditions": "not given", "procedure,_shortened": "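ScN2a cells seeded separately in 96-well plates. Calcein cell viability assay run in parallel with the ELISA screen, up to 32 uM maximum.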", "values": [{"smiles": "O=C(Nc1ccccc1)C(=O)c1c[nH]c2ccc(Cl)cc12", "Activity": "Non-toxic"}, {"smiles": "O=C(Nc1ccc(N2CCOCC2)cc1)C(=O)c1c[nH]c2cc(Cl)ccc12", "Activity": "Non-toxic"}, {"smiles": "Cn1cc(C(=O)C(=O)Nc2ccc(-n3cccc3)cc2)c2ccc(Cl)cc21", "Activity": "Non-toxic"}, {"smiles": "Cc1ccc2c(C(=O)C(=O)Nc3ccccc3)c[nH]c2c1", "Activity": "Non-toxic"}, {"smiles": "COc1ccc(NC(=O)C(=O)c2cn(C)c3ccccc23)cc1", "Activity": "Non-toxic"}, {"smiles": "O=C(Nc1ccc(-n2cccn2)cc1)C(=O)c1c[nH]c2cc(F)ccc12", "Activity": "Non-toxic"}, {"smiles": "Cc1ccc(NC(=O)C(=O)c2c[nH]c3cccc(C)c23)cc1", "Activity": "Non-toxic"}, {"smiles": "Cn1cc(C(=O)C(=O)Nc2ccc(-n3cccc3)cc2)c2ccccc21", "Activity": "Non-toxic"}, {"smiles": "O=C(Nc1ccc(N2CCOCC2)cc1)C(=O)c1c[nH]c2c(Cl)cccc12", "Activity": "Non-toxic"}, {"smiles": "O=C(Nc1ccccc1)C(=O)c1c[nH]c2cc(Cl)ccc12", "Activity": "Non-toxic"}, {"smiles": "COc1ccc(NC(=O)C(=O)c2c[nH]c3cccc(C)c23)cc1", "Activity": "Non-toxic"}, {"smiles": "Cc1ccc(NC(=O)C(=O)c2c[nH]c3ccc(Cl)cc23)cc1", "Activity": "Non-toxic"}, {"smiles": "Cc1ccc2[nH]cc(C(=O)C(=O)Nc3ccccc3)c2c1", "Activity": "Non-toxic"}, {"smiles": "O=C(Nc1ccc(-n2cccc2)cc1)C(=O)c1c[nH]c2cc(F)ccc12", "Activity": "Non-toxic"}, {"smiles": "COc1ccc(NC(=O)C(=O)c2c[nH]c3ccc(C)cc23)cc1", "Activity": "Non-toxic"}, {"smiles": "COc1ccc(NC(=O)C(=O)c2c[nH]c3ccc(Cl)cc23)cc1", "Activity": "Non-toxic"}, {"smiles": "COc1ccc(NC(=O)C(=O)c2cn(C)c3cc(Cl)ccc23)cc1", "Activity": "Non-toxic"}, {"smiles": "Cc1cccc2c(C(=O)C(=O)Nc3ccc(N4CCOCC4)cc3)c[nH]c12", "Activity": "Non-toxic"}, {"smiles": "COc1ccc(NC(=O)C(=O)c2c[nH]c3c(C)cccc23)cc1", "Activity": "Non-toxic"}, {"smiles": "O=C(Nc1ccc(-n2cccc2)cc1)C(=O)c1c[nH]c2cc(Cl)ccc12", "Activity": "Non-toxic"}]}]}
